# Assay outcomes deposited in PubChem by several laboratories.
# Compounds with a hit are over-represented: about 3.6% of the library has one in this group of screens.
# ZTA counter – counter-screen for EBNA-1 inhibitors: inhibitors of Epstein-Barr virus ZTA | ZTA-DNA binding, fluorescence polarization | inhibition, % at 11 µM | 0.15% of 320,000 active | AID 2234; in the data active means inhibition above about 33%
# Target sequence (P03206 whole entry, looked up): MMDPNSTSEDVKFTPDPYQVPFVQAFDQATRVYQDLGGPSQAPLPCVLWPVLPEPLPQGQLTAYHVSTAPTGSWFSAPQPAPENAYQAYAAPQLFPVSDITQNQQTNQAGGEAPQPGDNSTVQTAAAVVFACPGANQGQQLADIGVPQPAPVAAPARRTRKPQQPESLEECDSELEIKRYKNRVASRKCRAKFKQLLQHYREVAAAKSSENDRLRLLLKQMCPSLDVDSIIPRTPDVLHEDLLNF
# GRIN3A LBD mod – NR3A (human) ligand-binding domain modulation; NR3A LBD differential scanning fluorimetry, Tm shift; 0% = protein alone, 100% = glycine-bound protein; Tm shift relative to glycine control, % at 25 µM; 2.5% of 340,000 active;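 active means melting temperature shift of at least 10% of the positive control shift, at one fixed dose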
# EBNA-1 inh – blocks EBNA-1 binding to DNA. EBNA-1 DNA binding, fluorescence polarization. inhibition, % at 14.8 µM. 0.34% of 300,000 active. AID 1950; in the data active means inhibition above about 28%
# HCV NS3 hel inh – blocks Hepatitis C virus NS3 helicase unwinding. 0.56% of 290,000 active. NS3 helicase DNA unwinding, Cy5 molecular beacon fluorescence. AID 1800. inhibition, % at 10.9 µM;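 active means inhibition above the mean of all tested compounds plus 3 SD, set per campaign, cut at about 35% in these data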;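 further: 0% = DMSO wells and 100% = thioflavine S control wells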
#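 Material: hepatitis C virus NS3 helicase domain fragment enzyme; measured by: Cy5 fluorescence, 0 and 60 min reads; control set: DMSO and thioflavine S; incubation: 60 min unwinding reaction at 25 °C after ATP addition; read-out basis: % inhibition from 60/0 min fluorescence ratio, DMSO 0%, thioflavine S 100%; repeats: singlicate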
# FGF22 binding – binders of recombinant human FGF22 by thermal shift; SYPRO orange fluorescence; percent of sucrose octasulfate shift, DMSO zero; AID 651658; 1.5% of 340,000 active; activity (Tm shift, normalised), % at 9.99 µM;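 active means mean Tm shift, scaled 0 neutral to 100 positive control, at about 1.3% or above, every replicate too, limit read from the data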
# Target sequence (Q9HCT0 whole entry, looked up): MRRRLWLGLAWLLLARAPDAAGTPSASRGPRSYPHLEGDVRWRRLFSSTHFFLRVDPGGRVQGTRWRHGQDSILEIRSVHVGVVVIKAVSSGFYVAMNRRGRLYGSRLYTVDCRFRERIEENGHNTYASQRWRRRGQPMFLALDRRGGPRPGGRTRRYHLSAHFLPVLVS
# DNA FID counter – counter-screen for HCV NS3 helicase inhibitors: DNA intercalator displacement; inhibition, % at 7.9 µM; DNA fluorescent intercalator displacement, fluorescence; 0.17% of 290,000 active; in the data active means inhibition above about 37%;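 further: 0% = vehicle and 100% = reference compound; higher means more ethidium bromide displaced from hairpin DNA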
# * = called active by the depositor; nt = no result given.
SMILES,ZTA counter,GRIN3A LBD mod,EBNA-1 inh,HCV NS3 hel inh,FGF22 binding,DNA FID counter
O=Nc1c(-c2ccccc2)cc2ccccn12,6.5,-1.7,-5.4,-0.6,43.1*,9.8
COc1cccc(N/C(N)=N/c2nc(C)cc(=O)[nH]2)c1,-9.8,0.2,3.2,13.8,nt,-5.7
CN1CCN(C(c2ccc(C(F)(F)F)cc2)c2cc(Cl)c3cccnc3c2O)CC1 (configuration not stated),-10.2,nt,-6.8,-40.0,-0.4,-1.6
CCCCCNCC(=O)Nc1cc(C(F)(F)F)ccc1OCCOC,8.6,-0.9,2.6,-20.0,43.9*,30.8
COCC#Cc1cnc2c(c1)C(=O)N([C@@H](C)CO)C[C@H](C)[C@H](CN(C)C(=O)Nc1cc(F)ccc1F)O2,nt,nt,nt,nt,0.0,nt
C[C@H](CO)N1C[C@H](C)[C@@H](CN(C)S(=O)(=O)c2cccs2)Oc2ccc(NS(=O)(=O)c3ccc(F)cc3)cc2CC1=O,nt,nt,nt,nt,0.3,nt
COc1ccc(Nc2nc(-c3cccc([N+](=O)[O-])c3)nc3ccccc23)c(OC)c1,10.3,20.7*,-5.2,11.1,0.1,-1.5
CCCn1c(N)c(C(=O)CSc2nnc(C3CC3)n2C2CC2)c(=O)[nH]c1=O,nt,0.4,nt,nt,43.0*,nt
C[C@@H]1CN([C@@H](C)CO)C(=O)c2cc(-c3cccc(C#N)c3)cnc2O[C@@H]1CN(C)C(=O)C1CCC1,nt,nt,nt,nt,-0.1,nt
Cc1ccc(CNC(=O)C2CSC3(C)CCC(=O)N23)cc1 (configuration not stated),nt,-4.4,nt,nt,42.9*,nt
O=C(Nc1nnc(-c2ccco2)s1)C1CCCCC1,4.0,-1.2,7.1,-1.5,nt,-3.4
Cc1ccc(NS(=O)(=O)c2ccc(NS(=O)(=O)c3cccs3)cc2)cc1,6.6,-3.1,2.8,-8.6,nt,-0.3
C=CCn1c(SCc2ccc(Cl)cc2)nc2cc(C(=O)N3CCC(C(N)=O)CC3)ccc2c1=O,10.3,-7.5,-4.0,-4.2,20.8*,0.8
COc1ccc(-c2cccc(-c3cc(=O)oc4cc(OC)cc(OC)c34)c2)cc1,nt,15.4*,nt,nt,-0.2,nt
COc1ccccc1-c1cc(C(F)(F)F)n2ncc(S(=O)(=O)c3ccccc3)c2n1,-8.8,24.5*,-6.9,-2.9,nt,0.7
COc1cc(NC(=O)COC(=O)C=C(C)C)c(C)cc1[N+](=O)[O-],-19.3,-0.1,-10.2,-5.1,43.8*,-4.0
COc1ccc2c3c([nH]c2c1)[C@@H](CO)N(C(=O)C1CCOCC1)CC31CCN(C(=O)NC(C)C)CC1,nt,nt,nt,nt,0.0,nt
Cc1ccc(S(=O)(=O)NCC[C@@H]2CC[C@@H](NC(=O)c3cccc(F)c3)[C@H](CO)O2)cc1,nt,nt,nt,nt,-0.5,nt
CCC(C)c1ccccc1NC(=O)COC(=O)c1ccc2[nH]c3c(c2c1)CCCC3 (configuration not stated),-4.5,7.4,0.6,8.1,nt,-9.3
C[C@@H]1CN([C@H](C)CO)C(=O)c2cc(NC(=O)Nc3ccc(C(F)(F)F)cc3)ccc2O[C@H]1CN(C)C(=O)Nc1ccc(F)cc1,nt,18.4*,nt,nt,0.0,nt
Cc1ccc2nc3c(cc(C(=O)NCCc4ccccc4)c(=N)n3CCN3CCOCC3)c(=O)n2c1,4.5,0.1,2.6,0.2,nt,-15.9
COc1ccc(/C=C2\C(=O)N(c3c(Cl)cc(Cl)cc3Cl)N=C2NC(=O)c2cccc([N+](=O)[O-])c2)cc1,10.5,12.9*,7.9,15.7,nt,-5.9
C[C@H]1CN([C@@H](C)CO)C(=O)c2cccc(NC(=O)c3ccc(-c4nccs4)cc3)c2O[C@H]1CN(C)S(=O)(=O)c1cccs1,nt,nt,nt,nt,0.1,nt
CCCCNC(=O)Nc1ccccc1C(=O)Nc1ccc(OC)cc1,1.7,10.7*,1.7,13.8,nt,-4.1
CNC(=S)n1cnc(N)n1,-0.9,12.1*,-4.8,-8.0,-0.2,-2.9
SMILES,ZTA counter,GRIN3A LBD mod,EBNA-1 inh,HCV NS3 hel inh,FGF22 binding,DNA FID counter
O=C(O)c1cc(N/N=C/c2c(O)ccc3ccccc23)ccc1Cl,6.3,8.3,7.9,11.8,41.1,-7.2
C=CCn1cc(C(C)=O)c(=O)[nH]c1=O,8.9,0.9,-13.4,10.6,0.3,-2.8
COc1ccc(N2C(=O)C3CCCCC3C2=O)cc1NC(=O)c1ccccc1 (configuration not stated),-17.6,38.5*,-4.3,-5.7,0.1,-13.8
C[C@H](CO)N1C[C@H](C)[C@@H](CN(C)C(=O)NC2CCCC2)Oc2ncc(-c3ccccc3)cc2C1=O,nt,nt,nt,nt,-0.1,nt
C[C@H](CO)N1C[C@H](C)[C@@H](CN(C)C(=O)NC2CCCCC2)Oc2c(NC(=O)NC3CCCCC3)cccc2C1=O,nt,nt,nt,nt,0.0,nt
Cc1cccc(C)c1Nc1nnc(SCC(=O)Nc2ncc(C(F)(F)F)cc2Cl)s1,2.0,11.5*,-5.1,20.6,nt,-37.0
O=C(Oc1c(Br)cc([N+](=O)[O-])cc1Br)c1cccnc1,9.1,-1.5,-0.7,6.8,43.6*,0.3
